Experimental data taken from ChEMBL document CHEMBL1129520 (J Med Chem, 1996).

Columns and labels:
[1] = target: Histamine H2 receptor (Cavia porcellus) (UniProt P47747); test: […] activity against histamine H2 receptor on guinea pig atrium; format: functional, tissue-based; conditions: Cardiac atrium
In short: (§1)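 Isolated, spontaneously beating guinea pig right atrium, standard functional H2 method. Each test run at least in triplicate.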

[2] = target: T1, Histamine H3 receptor (Rattus norvegicus, UniProt Q9QYN8); test: Binding affinity towards Histamine H3 receptor on synaptosomes from rat cerebral cortex; format: subcellular, Brain
T1 sequence (Q9QYN8 whole entry): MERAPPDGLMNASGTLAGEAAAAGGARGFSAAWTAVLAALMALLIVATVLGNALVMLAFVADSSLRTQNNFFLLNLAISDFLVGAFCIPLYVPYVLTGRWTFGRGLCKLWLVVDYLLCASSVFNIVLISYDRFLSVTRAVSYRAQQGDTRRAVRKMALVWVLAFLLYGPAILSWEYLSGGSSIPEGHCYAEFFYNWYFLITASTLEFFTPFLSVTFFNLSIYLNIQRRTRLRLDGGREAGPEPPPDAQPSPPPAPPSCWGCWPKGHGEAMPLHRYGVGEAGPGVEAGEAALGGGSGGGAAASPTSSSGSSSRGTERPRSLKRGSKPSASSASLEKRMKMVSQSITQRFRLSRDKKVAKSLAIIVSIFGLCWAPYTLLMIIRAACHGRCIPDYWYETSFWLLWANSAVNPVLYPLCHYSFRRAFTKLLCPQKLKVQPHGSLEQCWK
In short: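 Rat cerebral cortex homogenized in ice-cold 50 mM Na2HPO4/KH2PO4, pH 7.5, then washed membranes after two differential centrifugations. Incubated 60 min at 25 °C with [3H]-(R)-α-methylhistamine and drugs at various concentrations. Stopped by ice-cold dilution, vacuum-filtered through glass-fibre filters, scintillation counted. Nonspecific binding defined with 3 µM thioperamide.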

[3] = target: T1, Histamine H3 receptor; test: (§2) In vitro antagonistic activity tested against Histamine H3 receptor on synaptosomes from rat cerebral cortex; format: functional, subcellular, Brain
In short: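 Preloaded 30 min with L-[3H]histidine (0.4 µM) at 37 °C in modified Krebs-Ringer. Washed, resuspended in 2 mM K+ medium, then depolarized 2 min with 2 or 30 mM K+ (final). […] Stopped by rapid centrifugation; liquid scintillation. Ki by Cheng-Prusoff; mean ± SEM, ≥3 determinations.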

[4] = target: Histamine H3 receptor (Mus musculus) (UniProt P58406); test: In vivo antagonistic activity was tested against histamine H3 receptor after oral administration to mouse; format: functional, organism-based
Chain of Histamine H3 receptor (Mus musculus) (P58406 whole entry): as the sequence (Q9QYN8 whole entry) above, with T15A, A286T, A290G, R387H, I389V counted along it
In short: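 Swiss mice dosed perorally. Read-out was the increase in brain Nτ-methylhistamine levels.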

[5] = target: Histamine H1 receptor (Cavia porcellus) (UniProt P31389); test: […] activity against histamine H1 receptor on guinea pig ileum; format: functional, tissue-based
Chain of Histamine H1 receptor (Cavia porcellus) (P31389 whole entry): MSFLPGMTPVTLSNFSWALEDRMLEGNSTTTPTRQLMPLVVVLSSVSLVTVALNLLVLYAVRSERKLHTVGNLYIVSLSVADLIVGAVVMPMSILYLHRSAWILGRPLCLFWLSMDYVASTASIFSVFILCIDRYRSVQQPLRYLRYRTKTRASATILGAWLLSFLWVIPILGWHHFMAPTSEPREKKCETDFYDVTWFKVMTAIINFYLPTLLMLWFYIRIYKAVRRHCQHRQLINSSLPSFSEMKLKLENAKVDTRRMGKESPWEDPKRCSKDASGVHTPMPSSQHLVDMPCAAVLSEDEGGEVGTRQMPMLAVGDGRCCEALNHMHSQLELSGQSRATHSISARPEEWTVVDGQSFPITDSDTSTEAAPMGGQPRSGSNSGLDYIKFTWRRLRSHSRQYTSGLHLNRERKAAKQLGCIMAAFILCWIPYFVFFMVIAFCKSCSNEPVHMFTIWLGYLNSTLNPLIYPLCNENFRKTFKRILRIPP
In short: (§3)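 Isolated guinea pig ileum, standard functional H1 method. Each test run at least in triplicate.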

[6] = target: Histamine H1 receptor (Cavia porcellus) (UniProt P31389); test: […] activity tested against histamine H1 receptor on guinea pig ileum; format: functional, tissue-based; in short: as §3
[7] = target: Histamine H2 receptor (Cavia porcellus) (UniProt P47747); test: […] activity tested against histamine H2 receptor on guinea pig atrium; format: functional, tissue-based; conditions: Cardiac atrium; in short: as §1
[8] = target: T1, Histamine H3 receptor; test: as §2; format: functional, subcellular, Brain; remark: listed apart in the source
In short: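 Rat cerebral cortex synaptosomes preincubated 30 min at 37 °C with L-[3H]histidine (0.4 µM) in modified Krebs-Ringer, washed, resuspended in 2 mM K+ medium. […] Ki via Cheng-Prusoff; mean ± SEM, at least three determinations.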

[9] = target: T1, Histamine H3 receptor; test: In vitro antagonistic activity against histamine H3 receptor on rat cerebral cortex; format: functional, tissue-based
In short: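 Synaptosomes were preloaded 30 min with L-[3H]histidine (0.4 µM) at 37 °C in modified Krebs-Ringer, then washed and resuspended in 2 mM K+ medium. […] The reaction was stopped by centrifugation and read by scintillation. Ki by Cheng-Prusoff, mean ± SEM, n≥3.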

Chain of Histamine H2 receptor (Cavia porcellus) (P47747 whole entry): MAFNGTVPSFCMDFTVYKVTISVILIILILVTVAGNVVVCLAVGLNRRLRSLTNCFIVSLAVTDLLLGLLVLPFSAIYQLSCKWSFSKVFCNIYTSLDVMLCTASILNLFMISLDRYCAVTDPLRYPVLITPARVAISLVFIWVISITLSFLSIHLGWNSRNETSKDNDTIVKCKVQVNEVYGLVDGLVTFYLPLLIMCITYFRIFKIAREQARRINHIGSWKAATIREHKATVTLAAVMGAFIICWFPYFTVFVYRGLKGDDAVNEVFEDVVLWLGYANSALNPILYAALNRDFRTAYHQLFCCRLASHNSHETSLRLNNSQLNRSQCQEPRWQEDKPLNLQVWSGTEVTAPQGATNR

Brc1ccc(COCCCc2c[nH]cn2)cc1
Kb [1]: 12600 nM | Ki [2]: 1.26 nM | Ki [3]: 14 nM | ED50 [4]: > 10 mg/kg | Kb [5]: 1260 nM

O=C(NCc1ccc(I)cc1)OCCCc1c[nH]cn1
Ki [2]: 12.6 nM | Ki [3]: 12 nM | -Log KB [6]: 5.1 | -Log KB [7]: 4.5

Ic1cccc(OCCCc2cnc[nH]2)c1
Ki [2]: 2.51 nM | Ki [3]: 17 nM

O=C(CCc1ccc(I)cc1)OCCCc1c[nH]cn1
Ki [2]: 79.4 nM | Ki [3]: 47 nM | -Log KB [6]: 4.8 | -Log KB [7]: 3.6

O=C(OCCCc1c[nH]cn1)c1cccc(I)c1
Ki [2]: 3.98 nM | Ki [3]: 25 nM | -Log KB [6]: 4.8 | -Log KB [7]: 3.8

O=C(CCCc1ccc(I)cc1)OCCCc1c[nH]cn1
-Log KB [6]: 4.8 | -Log KB [7]: 4

Ic1ccc(CCCOCCCc2c[nH]cn2)cc1
Ki [2]: 7.94 nM | Ki [3]: 35 nM | -Log KB [6]: 5.2 | -Log KB [7]: 5.1

Ic1ccc(OCCCc2c[nH]cn2)cc1
-Log KB [6]: 6.2 | -Log KB [7]: 5.2

O=C(Nc1ccccc1I)OCCCc1c[nH]cn1
-Log KB [6]: 4.8 | -Log KB [7]: 4.6

O=C(OCCCc1cnc[nH]1)c1ccc(I)cc1
Ki [2]: 7.94 nM | Ki [3]: 20 nM

S=C(NC1CCCCC1)N1CCC(c2cnc[nH]2)CC1 [THIOPERAMIDE]
Kb [1]: > 10000 nM | Ki [8]: 3.98 nM | Ki [9]: 2 nM

Ic1ccc(COCCCc2c[nH]cn2)cc1 [IODOPROXYFAN]
Ki [2]: 1 nM | Ki [3]: 5 nM | ED50 [4]: > 10 mg/kg | -Log KB [6]: 5.8 | -Log KB [7]: 5.2

O=C(Cc1ccc(I)cc1)OCCCc1cnc[nH]1
Ki [2]: 12.6 nM | Ki [3]: 14 nM

O=C(Nc1cccc(I)c1)OCCCc1cnc[nH]1
Ki [2]: 7.94 nM | Ki [3]: 16 nM

O=C(Cc1ccc(I)cc1)OCCCc1c[nH]cn1
-Log KB [6]: 4.5 | -Log KB [7]: 3.6

Ic1cccc(OCCCc2c[nH]cn2)c1
-Log KB [6]: 6.2 | -Log KB [7]: 5.6

Nc1c(I)cc(C(=O)OCCCc2c[nH]cn2)cc1I
-Log KB [6]: 5.9 | -Log KB [7]: 4.6

O=C(OCCCc1c[nH]cn1)c1ccc(I)cc1
-Log KB [6]: 4.2 | -Log KB [7]: 4.5

O=C(Nc1cccc(I)c1)OCCCc1c[nH]cn1
-Log KB [6]: 5.1 | -Log KB [7]: 5.3

O=C(Nc1ccc(I)cc1)OCCCc1c[nH]cn1
ED50 [4]: > 10 mg/kg | -Log KB [6]: 4.4 | -Log KB [7]: 5.3

Cc1[nH]cnc1CSCCNC(=N)NCCCc1c[nH]cn1 [IMPROMIDINE]
Kb [1]: 501 nM | Ki [8]: 63.1 nM | Kb [5]: > 10000 nM

Ic1cccc(COCCCc2c[nH]cn2)c1
Ki [2]: 1.26 nM | Ki [3]: 7 nM | ED50 [4]: > 10 mg/kg | -Log KB [6]: 5.8 | -Log KB [7]: 5.8

Cc1ccc(C(=O)OCCCc2c[nH]cn2)cc1I
-Log KB [6]: 4.9 | -Log KB [7]: 4.2

Ic1ccc(OCCCc2cnc[nH]2)cc1
Ki [2]: 3.16 nM | Ki [3]: 22 nM

O=C(OCCCc1cnc[nH]1)c1ccccc1I
Ki [2]: 20 nM | Ki [3]: 39 nM

OCCCc1c[nH]cn1
Ki [8]: 398 nM | Ki [2]: 631 nM | ED50 [4]: > 10 mg/kg

Nc1c(I)cc(C(=O)OCCCc2cnc[nH]2)cc1I
Ki [2]: 31.6 nM | Ki [3]: 146 nM

O=C(Nc1ccc(I)cc1)OCCCc1cnc[nH]1
Ki [8]: 10 nM | Ki [2]: 7.94 nM | Ki [3]: 11 nM

O=C(OCCCc1c[nH]cn1)c1ccccc1I
-Log KB [6]: 5.9 | -Log KB [7]: 4.6

O=C(Nc1ccccc1I)OCCCc1cnc[nH]1
Ki [2]: 25.1 nM | Ki [3]: 25 nM

COc1ccc(CCC(=O)OCCCc2c[nH]cn2)cc1I
-Log KB [6]: < 4 | -Log KB [7]: 4.5

COc1ccc(CCC(=O)OCCCc2cnc[nH]2)cc1I
Ki [2]: 200 nM | Ki [3]: 232 nM

Cc1ccc(C(=O)OCCCc2cnc[nH]2)cc1I
Ki [2]: 5.01 nM | Ki [3]: 30 nM

O=C(CCCc1ccc(I)cc1)OCCCc1cnc[nH]1
Ki [2]: 31.6 nM | Ki [3]: 41 nM
